Assay outcomes deposited in PubChem BioAssay by several laboratories.
TAAR1 ag: human TAAR1 agonists, primary screen, Fluo-8 calcium fluorescence, CHO RD-HGA16 cells; hit rate 0.99% among 360,000; vehicle wells 0%, saturating PEA agonist 100%; Trace amine-associated receptor 1 (Homo sapiens), Q96RJ0; activation, % at 3 µM;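 active means activation above the mean activation of all test compounds in the run plus 3 SD, cut at about 38% in these data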
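Test system: RD-HGA16 (CHO) cells co-expressing Gα16 and hTAAR1 / Benchmarks: DMSO vehicle as 0%, PEA at EC100 as 100% / Repeats: no replicates (n 1) / Measure: % activation from peak over basal fluorescence ratio, DMSO-to-PEA scaled / Timing: 17-24 h plating, Fluo-8 75 min 37 °C, 30 min RT / Technique: kinetic Fluo-8 calcium fluorescence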
GPR7 antagonist: GPR7 receptor antagonists, primary screen, cell-based, fluorescence, single concentration. GPR7-expressing cells, fluorescence antagonist assay. inhibition, % at 4.4 µM. hit rate 1.1% among 290,000. Neuropeptides B/W receptor type 1 (Homo sapiens), P48145; in the data active means inhibition above about 16%, passing the limit was not always enough;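 further: cells stimulated with the agonist NPW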
TRPML3 agonist: human TRPML3 channel agonists, primary screen, cell-based, HEK293 TRPML3-YFP, Fluo-8 calcium fluorescence, 3 µM; hit rate 0.29% among 220,000; Mucolipin-3 (Homo sapiens), Q8TDD5; AID 1448, 2008; activation, % at 3 µM; 100% = the carbachol control signal;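 active means activation above its plate's cutoff, the mean activation of the plate's test wells plus 3 SD, cut at about 12% in these data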
Target sequence (Q8TDD5 whole entry, looked up): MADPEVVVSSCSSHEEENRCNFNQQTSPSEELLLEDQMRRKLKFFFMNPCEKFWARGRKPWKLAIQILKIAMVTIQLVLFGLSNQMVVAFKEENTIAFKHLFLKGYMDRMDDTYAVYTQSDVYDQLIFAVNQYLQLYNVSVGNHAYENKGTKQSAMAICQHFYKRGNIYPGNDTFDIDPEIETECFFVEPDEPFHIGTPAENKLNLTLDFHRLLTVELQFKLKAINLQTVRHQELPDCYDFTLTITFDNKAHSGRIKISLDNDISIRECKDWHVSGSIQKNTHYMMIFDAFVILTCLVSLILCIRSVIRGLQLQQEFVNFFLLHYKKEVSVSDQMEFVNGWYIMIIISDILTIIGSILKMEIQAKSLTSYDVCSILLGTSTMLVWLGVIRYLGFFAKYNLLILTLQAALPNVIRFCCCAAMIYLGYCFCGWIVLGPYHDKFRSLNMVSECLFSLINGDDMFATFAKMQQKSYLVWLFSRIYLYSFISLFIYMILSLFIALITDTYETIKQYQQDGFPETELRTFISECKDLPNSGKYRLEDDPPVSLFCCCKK
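Test system – HEK293 line with stable expression of human TRPML3-YFP channel · Control set – carbachol 87 µM final as high control (100%), DMSO as low control (0%) · Signal – Fluo-8 calcium dye fluorescence, ex 470-495, em 515-575 nm · Incubation – 1-h 37 °C dye load, 5-s basal, 120-s post-compound reads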
zfTRPN1 agonist: zebrafish TRPN1 channel agonists, primary screen, cell-based, HEK293, calcium fluorescence. transient receptor potential cation channel N1 (TRPN1/NompC), Danio rerio. HEK293 zebrafish TRPN1-YFP, Fluo-8 calcium fluorescence; 100% = response to 87 µM carbachol. activation, % at 3 µM. hit rate 0.18% among 220,000;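 active means activation above its plate's cutoff, the mean activation of test wells on that plate plus 3 SD, cut at about 19% in these data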
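Control set: carbachol 87 µM as high control, DMSO as low control; system: HEK293 stable line with zebrafish TRPN1-YFP; read-out: % activation versus carbachol response; detection: intracellular calcium fluorescence with Fluo-8; doses: single test compound dose, 3 µM nominal, 0.3% DMSO; schedule: dye 1 h 37 °C plus 30 min RT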
TAAR1 antagonist: human TAAR1 antagonists, primary screen, Fluo-8 calcium fluorescence, CHO RD-HGA16 cells | Trace amine-associated receptor 1 (Homo sapiens), Q96RJ0 | AID 624466, 2012 | inhibition, % at 3 µM | hit rate 1.5% among 360,000 | antagonist;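 active means inhibition above a per-plate cutoff, the mean inhibition of test compounds on that plate plus 3 SD, cut at about 49% in these data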
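Assay system: RD-HGA16 CHO cells with stable hTAAR1 and Gα16 / Reagent: EC80 β-phenethylamine stimulus / Doses: 3 µM, single point / Timing: dye loading 75 min at 37 °C, then 30 min room temperature / Measured by: Fluo-8 intracellular calcium dye fluorescence, real-time kinetic reads / Controls: vehicle wells and EC80 agonist wells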
LANA-H2A inh: blockers of LANA interaction with H2A/H2B – biochemical, FP readout, HTS, primary screen. Protein LANA1 (Human herpesvirus 8 type P (isolate GK18)), Q9QR71. cell-free LANA-H2A/H2B peptide, fluorescence polarization. inhibition, % (no concentration beside the values). hit rate 0.6% among 320,000. AID 2629, 2010; in the data active means inhibition mostly above about 10%, no sharp cut-off; inactive means mostly below about 6.7%
TAAR1 nonsel count: nonselective antagonists in TAAR1 counter-screen cells, counter-screen for hTAAR1 antagonist project, cell-based, fluorescence, calcium; counterscreen cell line, antagonist mode; shares compounds with TAAR1 antagonist; hit rate 77% among 2,400; inhibition, % at 3 µM; in the data active means inhibition above about 22%;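 further: CHO-Ga16 host cells stimulated with ATP at an EC80 level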
TAAR1 ant conf: human TAAR1 antagonists, retest of hits, confirmation, cell-based, fluorescence. hit rate 40% among 2,400. inhibition, % at 3 µM. TAAR1-expressing cells, fluorescence antagonist read-out. AID 651785, 2012. shares compounds with TAAR1 antagonist; in the data active means inhibition above about 49%;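 further: CHO-Ga16 host cells challenged with agonist PEA near its EC80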
Ga16 nonsel ag: calcium activation in Ga16-expressing cells, counter-screen for TAAR1 antagonist project, cell-based, fluorescence | hit rate 18% among 2,400 | activation, % at 3 µM | shares compounds with TAAR1 antagonist | AID 651953, 2012 | agonist counterscreen; in the data active means activation above about 12%
TAAR1 ag count: TAAR1 activation by candidate antagonists – cell-based, fluorescence, counter-screen for TAAR1 antagonist project; shares compounds with TAAR1 antagonist; hTAAR1 cell line, agonist mode; activation, % at 3 µM; hit rate 2% among 2,400; in the data active means activation above about 37%;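 further: CHO cells stably expressing TAAR1 with calcium dye readout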
Numbers stand for hits; i = inactive; nt = no result given; ! = not confirmed by another sample. Rows were chosen to be rich in hits. Some 3.4% of all compounds tested hit in one or more screens of this group.

SMILES	TAAR1 ag	GPR7 antagonist	TRPML3 agonist	zfTRPN1 agonist	TAAR1 antagonist	LANA-H2A inh	TAAR1 nonsel count	TAAR1 ant conf	Ga16 nonsel ag	TAAR1 ag count
CC1CCCN(CCCNC(=O)C2CCCN(c3ncnc4c3nc3n4CCCCC3)C2)C1 (centres undefined)	i	i	nt	nt	i	i	nt	nt	nt	nt
Cc1nc(N2CCN(c3ccccc3)CC2)nc2c1C(=O)CC(C)C2 (centres undefined)	i	i	i	i	i	i	nt	nt	nt	nt
CC1(C)C(=O)Nc2ccccc2N1C(=O)COC(=O)c1ccc(Cl)c(S(=O)(=O)NCc2ccccc2)c1	i	i	i	i	63.2	i	34.8	60.3	i	i
COc1cccc(NC(=O)CN(C)C(=O)c2cc(-c3ccc(C)o3)nc3ccccc23)c1	i	nt	nt	nt	61	60	32	52	i	i
O=C(Nc1ccc2nc(SCc3ccc(Cl)cc3)sc2c1)c1ccccc1C(=O)N1CCOCC1	i	i	i	i	76.4	i	33.5	53.6	i	i
CCCCNc1c(-c2cccc(SC(C)CC)c2)nc2ccc(Cl)cn12 (centres undefined)	i	nt	nt	nt	57!	i	i	i	i	i
CSc1cccc(NC(=O)C2CCCN(S(=O)(=O)c3ccc(F)cc3)C2)c1 (centres undefined)	i	19	i	i	56	i	23	i	i	i
CC1(Cc2ccc(OC(F)(F)F)cc2)C(=O)Nc2ccc(S(=O)(=O)NC3CCCCC3)cc21 (centres undefined)	i	nt	nt	nt	i	nt	nt	nt	nt	nt
COC(=O)c1ccc(/C=N/NC(=O)c2ccccc2Cl)cc1	i	i	i	i	i	i	nt	nt	nt	nt
Cc1ccc(C(=O)Nc2ccncc2)cc1[N+](=O)[O-]	i	i	nt	nt	i	i	nt	nt	nt	nt
COc1cc(NC(=O)c2oc3ccccc3c2C)ccc1NC(=O)c1ccco1	i	i	nt	nt	54	i	26	i	i	i
Cc1ccccc1S(=O)(=O)Oc1ccc2ccc(O)cc2c1	i	i	nt	nt	66.4	i	30.3	i	i	i
Cc1cc(C)nc(Nc2n[nH]c(-c3ccccc3C)n2)n1	i	i	i	i	i	i	nt	nt	nt	nt
CNCCCC1c2ccccc2C=Cc2ccccc21	i	i	i	i	i	i	nt	nt	nt	nt
NC(=O)c1c(N)[nH]c(C(=O)c2ccccc2)c1-c1ccccc1Cl	i	nt	nt	nt	i	nt	nt	nt	nt	nt
O=C(NNC(=O)c1ccccc1-n1cccc1)c1cncc(Br)c1	i	nt	nt	nt	i	i	nt	nt	nt	nt
O=C1CC(c2ccco2)CC2=C1C=Nc1ccccc1N2 (centres undefined)	i	i	i	i	i	i	nt	nt	nt	nt
CCCCNc1c(-c2ccc(OC)c(SC(C)CC)c2)nc2ccc(C)cn12 (centres undefined)	i	nt	nt	nt	91	i	46	58	i	i
Cc1ccccc1CN1C(=O)/C(=C\c2ccc(C(=O)NCCN3CCOCC3)cc2)Sc2ccccc21	i	i	nt	nt	53.3	i	26.4	i	i	i
CN(C)C(CNC(=O)c1ccc(NS(=O)(=O)c2ccc3[nH]c(=O)[nH]c3c2)cc1)c1ccccc1 (centres undefined)	i	nt	nt	nt	i	i	nt	nt	nt	nt
COc1ccc(C=CC(=O)c2c(OC)cc(OC)c(OC)c2O)cc1	i	nt	nt	nt	i	nt	nt	nt	nt	nt
CC(C)NC(=O)N(C)C[C@H]1Oc2ccc(NC(=O)Cc3ccccc3)cc2C(=O)N([C@H](C)CO)C[C@@H]1C	i	nt	nt	nt	i	nt	nt	nt	nt	nt
O=C(NCC(c1cccs1)N1CCOCC1)c1cn(-c2ccccc2)nc1-c1ccc(F)cc1 (centres undefined)	i	nt	nt	nt	i	i	nt	nt	nt	nt
COc1ccccc1Nc1nnc(SCc2cc(=O)n3cc(C)ccc3n2)s1	i	i	i	i	69	i	30	i	i	i
O=C(NCc1ccccn1)c1cc(-c2ccccc2)nc2ccccc12	i	i	i	i	i	i	nt	nt	nt	nt
SMILES	TAAR1 ag	GPR7 antagonist	TRPML3 agonist	zfTRPN1 agonist	TAAR1 antagonist	LANA-H2A inh	TAAR1 nonsel count	TAAR1 ant conf	Ga16 nonsel ag	TAAR1 ag count
COc1cc2c(c(OC3OC(CO)C(O)C(O)C3O)c1)C(=O)CC(c1ccc(O)cc1)O2 (centres undefined)	i	nt	nt	nt	i	nt	nt	nt	nt	nt
O=C(Nc1ccc(S(=O)(=O)N2CCCCC2c2cccnc2)cc1)c1ccccc1F (centres undefined)	i	i	i	i	56.3	i	27.2	i	i	i
O=C(C(=O)N1CCC(CNS(=O)(=O)c2ccccc2OC(F)(F)F)CC1)c1cccs1	i	nt	nt	nt	i	nt	nt	nt	nt	nt
CCCc1cc2c(=O)c(-c3cscn3)c(C(=O)OCC)oc2cc1O	i	i	i	i	i	i	nt	nt	nt	nt
O=C(O)c1cccc(NC(=O)c2ccc(Cl)c(S(=O)(=O)N3CCCCCC3)c2)c1	i	i	i	i	i	i	nt	nt	nt	nt
COc1ccccc1CNC(=O)c1cc(-c2cccnc2)nc2ccccc12	i	i	i	i	74	i	23	i	i	i
CC(=O)Nc1ccc(C(=O)N/N=C/c2ccccc2OCc2ccccc2)cc1	i	i	i	i	52	i	32	i	i	i
COC(=O)c1ccc(-c2ccc(/C=N/N3C(=O)C4C5C=CC(C6CC56)C4C3=O)o2)cc1 (centres undefined)	i	i	i	i	61.8	i	27.3	i	i	i
COc1ccc(C2c3[nH]c4ccccc4c3C[C@H]3C(=O)N(c4ccccc4C(=O)NCCN4CCOCC4)C(=O)N23)cc1 (some centres undefined)	i	i	nt	nt	53	i	i	i	i	i
COc1ccc(C(=O)N2CCOC2CNC(=O)C(=O)NCc2ccc(F)cc2)cc1 (centres undefined)	i	i	nt	nt	i	i	nt	nt	nt	nt
Ic1ccc(N2CCN(Cc3c[nH]c4ncccc34)CC2)cc1	i	nt	nt	nt	i	i	nt	nt	nt	nt
CCC1CN(C(=O)N2CCC(C(=O)NCCc3ccccc3OC)CC2)c2ccccc2O1 (centres undefined)	i	i	nt	nt	75	i	29	54	i	i
Nc1[nH]c(C(=O)c2ccc(Cl)cc2)c(-c2ccc(Br)cc2)c1C(=O)c1c[nH]c2ccc(F)cc12	i	nt	nt	nt	i	nt	nt	nt	nt	nt
N=C1/C(=C\c2ccc(-c3cccc(C(=O)O)c3)o2)C(=O)N=C2SC=C(c3ccccc3)N12	i	i	i	i	76	i	25	i	i	i
